Data taken from ChEMBL document CHEMBL6071188, “Synthesis and In Vivo Profiling of Desymmetrized Antimalarial Trioxolanes with Diverse Carbamate Side Chains” (ACS Med Chem Lett, 2024).
pEC50: −log10 of the molar value. In brackets after ≈: the same amount, converted by molar mass. Activity calls are given as the source filed them. No cut-off for these calls is given here.

Key:
[1] = system: Plasmodium berghei; experiment: Antiplasmodial activity against Plasmodium berghei infected in female Swiss Webster mouse model assessed as survival at 10 mg/kg, po administered once daily for 2 days and measured upto 30 days; type: functional; conditions: time 30 day
Outline: (§1)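 Female Swiss Webster mice (~20 g) infected ip with 10^6 P. berghei-infected erythrocytes from a donor mouse. Dosing by oral gavage once daily for 1–2 days starting 1 h post-inoculation, in 10% DMSO/50% PEG400/40% of 20% HP-β-CD in water. Five mice per arm. Daily Giemsa smears from day 7, counting infected cells per 1000 erythrocytes. Body weight tracked. Euthanasia at >50% parasitemia or >15% weight loss. Followed to day 30; cure means no parasitemia at day 30. Survival reported as the day of the longest-surviving mouse.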

[2] = Metabolic stability in human liver microsomes assessed as intrinsic clearance; type: ADME, Microsome; conditions: for microsomal intrinsic clearance: microsomes; for microsomal CLint: liver microsomes, read-out: CLH
[3] = Toxicity in female Swiss Webster mouse infected with Plasmodium berghei assessed as drug tolerance at 10 mg/kg, po administered once daily for 2 days and measured upto 30 days; type: organism-based; conditions: in vivo, 720 h, time 30 day; outline: as §1
[4] = system: Plasmodium falciparum; experiment: Antiplasmodial activity against Plasmodium falciparum W2 infected in human erythrocytes assessed as inhibition of parasitic growth incubated for 72 hrs by YOYO-1 staining based FACScalibur flow cytometry analysis; type: functional, organism-based; conditions: W2, Erythrocyte
Outline: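 P. falciparum W2 grown at 2% hematocrit in RPMI 1640 with 0.5% AlbuMAX II, 0.1 mM hypoxanthine and 25 mM HEPES pH 7.4, at 37 °C under 5% O2/5% CO2/90% N2. Twelve concentrations (3-fold steps, 10 μM to 0.06 nM) or DMSO, 72 h. Cells fixed in 2% formaldehyde, permeabilized, stained with 25 nM YOYO-1 (≥24 h, 4 °C). Parasitemia by flow cytometry on 5 × 10^4 cells. IC50 from 3 replicates.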

[5] = Solubility of the compound in PBS buffer at pH 7.4 at 2 mg/ml incubated for 5 to 6 hrs by LC-MS analysis; type: physicochemical; conditions: time 5-6 hrs
[6] = system: Plasmodium berghei; experiment: Antiplasmodial activity against Plasmodium berghei infected in female Swiss Webster mouse model assessed as survival at 20 mg/kg, po administered once daily for 1 day
[7] = system: Plasmodium berghei; experiment: Antiplasmodial activity against Plasmodium berghei infected in female Swiss Webster mouse model assessed as reduction in parasitemia at 20 mg/kg, po administered as a single dose and monitored for 30 days by giemsa staining based microscopic analysis; conditions: time 30.0 day
[8] = Toxicity in female Swiss Webster mouse infected with Plasmodium berghei assessed as drug tolerance at 20 mg/kg, […]; type: organism-based; conditions: in vivo, po
[9] = Solubility of the compound in PBS buffer at pH 7.4; type: physicochemical
[10] = Half life in male CD1 mouse at 10 mg/kg, po measured upto 24 hrs; type: ADME, organism-based; conditions: in vivo
[11] = Clearance in male CD1 mouse at 3 mg/kg, iv measured upto 24 hrs; type: ADME, organism-based; conditions: in vivo
Outline: (§2)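 Male CD1 mice, n = 3 per group, dosed IV at 3 mg/kg or PO at 10 mg/kg in 10% DMSO/50% PEG400/40% of 20% HP-β-CD in water. Samples below the limit of quantitation excluded from parameters and mean concentrations.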

[12] = AUClast in male CD1 mouse at 10 mg/kg, po measured upto 24 hrs; type: ADME, organism-based; conditions: in vivo; outline: as §2
[13] = Volume of distribution at steady state in male CD1 mouse at 3 mg/kg, iv measured upto 24 hrs; type: ADME, organism-based; conditions: in vivo; outline: as §2
[14] = Oral bioavailability in male CD1 mouse at 10 mg/kg measured upto 24 hrs; type: ADME, organism-based; conditions: in vivo; outline: as §2
[15] = system: Plasmodium berghei; experiment: Antiplasmodial activity Plasmodium berghei ANKA infected in female NMRI mouse model assessed as cure rate at 10 mg/kg, po administered as three consecutive dose daily for 24 to 72 hrs post infection by giemsa staining based microscopy analysis relative to control; type: functional; conditions: time 24-72 hrs
[16] = Oral bioavailability in rat at 17.4 mg/kg by LC-MS analysis; type: ADME, organism-based; conditions: in vivo
[17] = system: Plasmodium berghei; experiment: Antiplasmodial activity against Plasmodium berghei infected in female Swiss Webster mouse model assessed as cure rate at 40 mg/kg, po measured upto 30 days relative to control; type: functional; conditions: time <= 30 day

With `O=C(NCC1(O)COC1)O[C@@H]1CCC[C@]2(C1)OOC1(O2)C2CC3CC(C2)CC1C3` (stereo partly drawn) the Survival [1] was 6 days, the microsomal intrinsic clearance [2] was 76.2 µL/min/mg and the Activity [3] was “Non-Toxic”.

For `NC1(CNC(=O)O[C@@H]2CCC[C@]3(C2)OOC2(O3)C3CC4CC(C3)CC2C4)CC1` (stereo partly drawn), the pEC50 [4] was 8.82 and the microsomal CLint [2] was 41.7 µL/min/mg.

With `c1cc([C@H]2CC[C@]3(CC2)OO[C@]2(O3)C3CC4CC(C3)CC2C4)ccc1OCCN1CCOCC1` the solubility [5] was 0.181 µM (≈ 0.085 µg/mL), the Survival [6] was 30 days and the Activity [7] was “Active”.

In the case of `NC1CN(C(=O)O[C@H]2CCC[C@@]3(C2)OOC2(O3)C3CC4CC(C3)CC2C4)C1` (stereo partly drawn), the Survival [6] was 5 days, the Activity [8] was “Non-Toxic” and the solubility kinetic [9] was 101 µM (≈ 38.2 µg/mL). The microsomal intrinsic clearance [2] was < 11.6 µL/min/mg.

For `NC1(CNC(=O)O[C@H]2CCC[C@@]3(C2)OOC2(O3)C3CC4CC(C3)CC2C4)CCCC1` (stereo partly drawn), the Survival [1] was 14 days, the solubility kinetic [9] was 13.4 µM (≈ 5.64 µg/mL) and the microsomal intrinsic clearance [2] was 25.3 µL/min/mg. The Activity [3] was “Non-Toxic”.

In the case of `NC1(CNC(=O)O[C@H]2CCC[C@@]3(C2)OOC2(O3)C3CC4CC(C3)CC2C4)COC1` (stereo partly drawn), the Survival [1] was 9 days, the solubility kinetic [9] was 87.7 µM (≈ 35.8 µg/mL) and the microsomal intrinsic clearance [2] was 135 µL/min/mg. For the same compound, the Activity [3] was “Non-Toxic”.

With `NC1CCN(C(=O)O[C@H]2CCC[C@@]3(C2)OOC2(O3)C3CC4CC(C3)CC2C4)CC1` (stereo partly drawn) the Survival [6] was 9 days, the Activity [8] was “Non-Toxic” and the Survival [1] was 11 days. For the same compound, the solubility kinetic [9] was 118 µM (≈ 48 µg/mL), the microsomal CLint [2] was 11.8 µL/min/mg and the Activity [3] was “Non-Toxic”.

For `CC(C)(N)CNC(=O)O[C@@H]1CCC[C@]2(C1)OOC1(O2)C2CC3CC(C2)CC1C3` (stereo partly drawn), the Survival [6] was 12 days, the Activity [8] was “Non-Toxic” and the t1/2 [10] was 2.09 h. It also gave a CL [11] of 108 mL/min/kg, an AUClast [12] of 555 ng·h/mL and a microsomal CLint [2] of 12.8 µL/min/mg. It also gave a Vdss [13] of 2.79 L/kg and an F [14] of 39.3%.

With `CC(C)(N)CNC(=O)C[C@H]1CC[C@]2(CC1)OO[C@]1(O2)C2CC3CC(C2)CC1C3` the solubility [5] was 504 µM (≈ 198 µg/mL), the Survival [1] was 14 days and the Activity [15] was 67%. For the same compound, the bioavailability [16] was 35%, the microsomal CLint [2] was < 7 µL/min/mg and the Activity [3] was “Non-Toxic”. The Activity [17] was 100%.

Work on `O=C(NCC1(O)COC1)O[C@H]1CCC[C@@]2(C1)OOC1(O2)C2CC3CC(C2)CC1C3` (stereo partly drawn) yielded a Survival [1] of 6 days, a solubility kinetic [9] of 112 µM (≈ 45.9 µg/mL) and a microsomal intrinsic clearance [2] of 333 µL/min/mg. For the same compound, the Activity [3] was “Non-Toxic”.

Work on `O=C(O[C@@H]1CCC[C@]2(C1)OOC1(O2)C2CC3CC(C2)CC1C3)N1CC(O)(C(F)(F)F)C1` (stereo partly drawn) yielded a Survival [1] of 9 days, a solubility kinetic [9] of 24.8 µM (≈ 11.1 µg/mL) and a microsomal intrinsic clearance [2] of 234 µL/min/mg. The Activity [3] was “Non-Toxic”.

`CCC1(O)CN(C(=O)O[C@@H]2CCC[C@]3(C2)OOC2(O3)C3CC4CC(C3)CC2C4)C1` (stereo partly drawn) gave a solubility kinetic [9] of 58.7 µM (≈ 23.9 µg/mL) and a microsomal intrinsic clearance [2] of 480 µL/min/mg.

With `CC(C)C1(O)CN(C(=O)O[C@@H]2CCC[C@]3(C2)OOC2(O3)C3CC4CC(C3)CC2C4)C1` (stereo partly drawn) the solubility kinetic [9] was 15.9 µM (≈ 6.7 µg/mL) and the microsomal intrinsic clearance [2] was 392 µL/min/mg.

Work on `NCC1CCN(C(=O)O[C@@H]2CCC[C@]3(C2)OOC2(O3)C3CC4CC(C3)CC2C4)CC1` (stereo partly drawn) yielded an Activity [17] of 20%.

For `N[C@@H]1CCCN(C(=O)O[C@@H]2CCC[C@]3(C2)OOC2(O3)C3CC4CC(C3)CC2C4)C1` (stereo partly drawn), the Survival [1] was 12 days, the solubility kinetic [9] was 74.9 µM (≈ 30.4 µg/mL) and the microsomal intrinsic clearance [2] was 43.7 µL/min/mg. The Activity [3] was “Non-Toxic”.
